Laboratory results from ChEMBL document CHEMBL1141363, “Synthesis and evaluation of novel heterocyclic MMP inhibitors” (Bioorg Med Chem Lett, 2007).
pIC50: −log10 of the molar value.

Tests used:
Interstitial collagenase = target: T1, Interstitial collagenase (Homo sapiens, UniProt P03956); experiment: Inhibition of MMP1
T1 sequence (P03956 whole entry): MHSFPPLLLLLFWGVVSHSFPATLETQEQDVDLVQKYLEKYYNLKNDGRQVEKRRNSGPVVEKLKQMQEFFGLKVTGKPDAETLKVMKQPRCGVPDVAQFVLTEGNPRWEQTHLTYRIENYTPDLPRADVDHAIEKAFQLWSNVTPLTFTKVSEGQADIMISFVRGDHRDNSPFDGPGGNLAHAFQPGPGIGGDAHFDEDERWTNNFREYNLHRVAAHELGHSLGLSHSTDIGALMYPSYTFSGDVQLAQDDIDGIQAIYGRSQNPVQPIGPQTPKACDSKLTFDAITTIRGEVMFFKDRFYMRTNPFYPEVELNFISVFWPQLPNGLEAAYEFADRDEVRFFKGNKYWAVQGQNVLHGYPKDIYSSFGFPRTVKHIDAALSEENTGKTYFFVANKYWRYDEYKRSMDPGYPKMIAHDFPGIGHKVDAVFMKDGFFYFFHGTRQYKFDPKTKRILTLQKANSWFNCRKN
In short: (§1)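 Catalytic domains used at final levels of 85 nM (MMP-1), 24 nM (MMP-2), 18 nM (MMP-9) and 84 nM (MMP-12). Each enzyme was premixed with compound (serial 1:2 dilutions, 150 to 1.2) for 30 min at 37 °C. Substrate was added in 50 mM Hepes with 5 mM CaCl2 and 0.05% w/w Brij-35, pH 7.5, then incubated 30 min. Fluorescence read at ex 328/em 393 nm over 45 min, every 50 s.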

[1] = target: Macrophage metalloelastase (Homo sapiens, UniProt P39900); experiment: Inhibition of MMP12; in short: as §1
[2] = target: 72 kDa type IV collagenase (Homo sapiens, UniProt P08253); experiment: Inhibition of MMP2; in short: as §1
[3] = target: Matrix metalloproteinase-9 (Homo sapiens, UniProt P14780); experiment: Inhibition of MMP9; in short: as §1
Sequence of Matrix metalloproteinase-9 (P14780 whole entry): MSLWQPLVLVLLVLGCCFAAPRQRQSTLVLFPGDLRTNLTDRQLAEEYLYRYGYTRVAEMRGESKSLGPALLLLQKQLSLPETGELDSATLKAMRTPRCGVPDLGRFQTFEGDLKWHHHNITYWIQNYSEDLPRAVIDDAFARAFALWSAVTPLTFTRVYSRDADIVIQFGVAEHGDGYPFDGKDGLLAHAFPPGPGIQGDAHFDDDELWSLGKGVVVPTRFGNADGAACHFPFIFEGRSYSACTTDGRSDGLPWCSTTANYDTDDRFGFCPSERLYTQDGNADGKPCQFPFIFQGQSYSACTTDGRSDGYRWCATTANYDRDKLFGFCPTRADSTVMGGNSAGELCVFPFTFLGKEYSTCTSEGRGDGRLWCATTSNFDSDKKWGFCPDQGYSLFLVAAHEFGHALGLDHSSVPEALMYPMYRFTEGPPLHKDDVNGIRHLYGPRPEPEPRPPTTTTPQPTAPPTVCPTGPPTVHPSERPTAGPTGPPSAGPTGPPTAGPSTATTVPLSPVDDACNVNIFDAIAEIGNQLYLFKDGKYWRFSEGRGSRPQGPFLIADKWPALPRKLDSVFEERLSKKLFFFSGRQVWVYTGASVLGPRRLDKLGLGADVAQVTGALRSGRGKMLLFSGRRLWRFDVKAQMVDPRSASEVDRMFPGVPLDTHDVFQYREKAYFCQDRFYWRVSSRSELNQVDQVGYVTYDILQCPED

Sequence of Macrophage metalloelastase (P39900 whole entry): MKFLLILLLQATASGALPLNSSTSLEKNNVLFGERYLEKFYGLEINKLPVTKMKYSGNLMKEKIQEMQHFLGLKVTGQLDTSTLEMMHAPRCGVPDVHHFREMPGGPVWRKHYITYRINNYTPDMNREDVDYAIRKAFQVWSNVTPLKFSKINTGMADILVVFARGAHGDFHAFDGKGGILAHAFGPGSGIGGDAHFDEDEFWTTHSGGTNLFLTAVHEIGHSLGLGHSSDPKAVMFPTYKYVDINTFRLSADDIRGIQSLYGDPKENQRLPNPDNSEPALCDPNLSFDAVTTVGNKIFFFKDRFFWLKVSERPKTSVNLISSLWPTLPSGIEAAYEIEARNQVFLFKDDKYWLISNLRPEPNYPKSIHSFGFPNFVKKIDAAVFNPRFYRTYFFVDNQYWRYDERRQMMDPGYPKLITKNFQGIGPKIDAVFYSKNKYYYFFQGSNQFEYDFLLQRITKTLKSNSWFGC
Sequence of 72 kDa type IV collagenase (P08253 whole entry): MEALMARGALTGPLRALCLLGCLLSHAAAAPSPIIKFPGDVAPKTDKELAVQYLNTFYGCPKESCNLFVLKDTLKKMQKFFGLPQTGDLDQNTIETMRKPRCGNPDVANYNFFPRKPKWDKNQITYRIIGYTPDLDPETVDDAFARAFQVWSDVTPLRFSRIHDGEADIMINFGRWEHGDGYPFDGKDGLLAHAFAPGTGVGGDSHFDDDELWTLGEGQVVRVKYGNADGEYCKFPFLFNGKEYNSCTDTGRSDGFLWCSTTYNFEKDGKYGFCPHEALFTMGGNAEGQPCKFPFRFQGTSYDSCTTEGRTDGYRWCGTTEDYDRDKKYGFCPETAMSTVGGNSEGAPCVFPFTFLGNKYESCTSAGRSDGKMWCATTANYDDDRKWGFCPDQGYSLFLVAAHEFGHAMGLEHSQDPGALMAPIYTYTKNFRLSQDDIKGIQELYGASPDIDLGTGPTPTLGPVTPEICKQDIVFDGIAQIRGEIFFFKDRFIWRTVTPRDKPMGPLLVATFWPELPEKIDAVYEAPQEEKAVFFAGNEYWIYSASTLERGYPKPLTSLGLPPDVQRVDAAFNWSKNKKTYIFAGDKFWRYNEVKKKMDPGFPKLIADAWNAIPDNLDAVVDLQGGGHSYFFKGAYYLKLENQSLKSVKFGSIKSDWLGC

Row | SMILES | pIC50 (Interstitial collagenase) | pIC50 [1] | pIC50 [2] | pIC50 [3]
1 | C(=C\c1ccccc1)/Cn1cc(C2=NCCO2)nn1 | < 3.82 | 4.21 | 3.83 | < 3.82
2 | CCCCCCOC(=O)c1cccc(S)n1 | 3.94 | 3.98 | 4.07 | 3.96
3 | CCCCCCn1cc(C2=NCCO2)nn1 | < 3.82 | < 3.82 | < 3.82 | < 3.82
4 | c1ccc(Cn2cc(C3=NCCO3)nn2)cc1 | < 3.82 | < 3.82 | < 3.82 | < 3.82
5 | c1ccc(CCCn2cc(C3=NCCO3)nn2)cc1 | < 3.82 | < 3.82 | < 3.82 | < 3.82
6 | O=C(OCc1ccc(F)cc1)c1cccc(S)n1 | 3.92 | 3.95 | 3.97 | 3.92
7 | O=C(OCc1c(F)cccc1F)c1cccc(=S)[nH]1 | 4.04 | 3.90 | 4.18 | 4.00
8 | O=C(OCc1cc(F)c(F)cc1F)c1cccc(=S)[nH]1 | 3.91 | 3.97 | 4.05 | 3.98
9 | O=C(OCc1cccc(Oc2ccccc2)c1)c1cccc(S)n1 | 4.11 | 4.15 | 4.34 | 4.12
10 | O=C(OCc1ccc(Oc2ccccc2)cc1)c1cccc(S)n1 | 3.94 | 3.96 | 4.03 | 3.96
11 | O=C(OCc1ccc(Cl)cc1)c1cccc(S)n1 | 3.90 | 3.94 | 4.02 | 3.95
12 | O=C(Oc1cccc2ccccc12)c1cccc(=S)[nH]1 | < 3.82 | < 3.82 | 4.01 | < 3.82
13 | O=C(Oc1ccc2ccccc2c1)c1cccc(S)n1 | 4.00 | 4.00 | 4.00 | 3.92
14 | O=C(OCc1ccc(-c2ccccc2)cc1)c1cccc(=S)[nH]1 | 3.92 | 3.87 | 3.96 | 3.82
15 | O=C(OCc1cccc(-c2ccccc2)c1)c1cccc(=S)[nH]1 | 4.12 | 4.28 | 4.38 | 4.30
16 | c1ccc(CCn2nnc(Cc3cccnc3)n2)cc1 | < 3.82 | < 3.82 | < 3.82 | < 3.82
17 | CCCCCOC(=O)c1cccc(=O)[nH]1 | 4.30 | 4.17 | 3.99 | 4.18
18 | O=C(OC1CCC1)c1cccc(S)n1 | 3.87 | < 3.82 | < 3.82 | 3.86
19 | O=C(OCCc1ccccc1)c1cccc(=S)[nH]1 | 3.92 | 3.93 | 3.92 | 3.97
20 | O=C(OCCCc1ccccc1)c1cccc(=S)[nH]1 | 4.02 | 4.07 | 4.00 | 3.95
21 | O=C(Oc1ccc2ccccc2c1)c1cccc(=O)[nH]1 | 4.12 | 4.01 | 3.90 | 3.99

Row | SMILES | pIC50 (Interstitial collagenase) | pIC50 [1] | pIC50 [2] | pIC50 [3]
22 | O=C(OCc1ccc2c(c1)OCO2)c1cccc(=O)[nH]1 | 3.89 | 3.98 | 3.97 | 3.94
23 | O=C(OCc1c(F)cccc1F)c1cccc(=O)[nH]1 | 4.46 | 4.22 | 4.18 | 4.22
24 | O=C(OCc1c(F)cc(F)cc1F)c1cccc(=O)[nH]1 | 4.80 | 4.51 | 4.41 | 4.48
25 | O=C(OCc1c(F)c(F)c(F)c(F)c1F)c1cccc(=O)[nH]1 | 4.72 | 4.20 | 4.19 | 4.16
26 | O=C(OCc1cccc(Cl)c1)c1cccc(=O)[nH]1 | 4.60 | 4.34 | 5.30 | 4.17
27 | O=C(OCc1cccc(-c2ccccc2)c1)c1cccc(=O)[nH]1 | 4.38 | 4.00 | 4.48 | < 3.82
28 | O=C(OCc1cccc(Oc2ccccc2)c1)c1cccc(=O)[nH]1 | 4.17 | 3.93 | < 3.82 | < 3.82
29 | O=C(Oc1cccs1)c1cccc(=O)[nH]1 | 4.25 | 4.19 | 4.14 | 4.15
30 | O=C(OCc1ccc(Cl)cc1)c1cccc(=O)[nH]1 | 4.59 | 4.33 | 4.16 | 4.17
31 | O=C(OCc1ccccc1Br)c1cccc(=O)[nH]1 | 4.72 | 4.36 | 4.24 | 4.23
32 | O=C(OCc1cccc(Br)c1)c1cccc(=O)[nH]1 | 4.66 | 4.51 | 4.17 | 4.17
33 | Cc1cccc(COC(=O)c2cccc(S)n2)c1 | < 3.82 | 4.15 | 5.15 | 5.15
34 | Cc1ccc(COC(=O)c2cccc(=S)[nH]2)cc1 | < 3.82 | 4.09 | 4.01 | 3.92
35 | O=C(OCc1cccc(C(F)(F)F)c1)c1cccc(=S)[nH]1 | 3.87 | 3.87 | 3.96 | 3.90
36 | COc1cccc(COC(=O)c2cccc(S)n2)c1 | 4.07 | 4.11 | 4.05 | 4.03
37 | O=C(OCc1ccc(Br)cc1)c1cccc(=O)[nH]1 | 4.09 | 3.98 | 3.97 | 3.94
38 | O=C(OCCCCOc1ccccc1)c1cccc(S)n1 | 3.86 | 4.11 | 4.20 | 4.08
39 | O=C(OCc1cccc(F)c1)c1cccc(S)n1 | 3.92 | 3.82 | 3.91 | 3.97
40 | O=C(OC/C=C/c1ccccc1)c1cccc(=O)[nH]1 | 4.07 | 4.15 | 4.05 | 4.14
41 | O=C(Oc1ccco1)c1cccc(=O)[nH]1 | 4.34 | 4.12 | 3.95 | 4.05
42 | O=C(OCc1cc(F)c(F)cc1F)c1cccc(=O)[nH]1 | 4.52 | 4.25 | 4.07 | 4.17

Row | SMILES | pIC50 (Interstitial collagenase) | pIC50 [1] | pIC50 [2] | pIC50 [3]
43 | O=C(OCc1ccc(C(F)(F)F)cc1)c1cccc(=S)[nH]1 | < 3.82 | 4.03 | 3.90 | 3.85
44 | O=C(Oc1ccsc1)c1cccc(=O)[nH]1 | 4.41 | 4.21 | 4.19 | 4.17
45 | O=C(OCc1cc(F)ccc1F)c1cccc(=O)[nH]1 | 4.15 | 4.00 | 4.15 | 4.07
46 | O=C(Oc1cccc2ccccc12)c1cccc(=O)[nH]1 | 3.94 | 3.95 | 3.96 | 3.96
47 | O=C(OCc1cc(F)cc(F)c1)c1cccc(=O)[nH]1 | 4.39 | 4.70 | 4.16 | 4.15
48 | O=C(OCc1ccccc1Cl)c1cccc(=O)[nH]1 | 4.29 | 4.17 | 4.16 | 4.09
49 | COc1ccc(COC(=O)c2cccc(S)n2)cc1 | 3.97 | 4.02 | 4.04 | 4.02
50 | O=C(OCc1ccccc1Br)c1cccc(S)n1 | < 3.82 | < 3.82 | 3.97 | < 3.82
51 | c1cncc(Cc2nnn[nH]2)c1 | < 3.82 | < 3.82 | 4.32 | < 3.82
52 | O=C(Oc1ccsc1)c1cccc(S)n1 | 3.97 | 4.03 | 4.11 | 4.05
53 | c1ccc(Cn2nnc(Cc3cccnc3)n2)cc1 | < 3.82 | < 3.82 | < 3.82 | < 3.82
54 | c1ccc(CCCn2nnc(Cc3cccnc3)n2)cc1 | < 3.82 | < 3.82 | < 3.82 | < 3.82
55 | O=C(OCc1cc(F)ccc1F)c1cccc(S)n1 | 3.94 | 4.77 | 4.10 | 3.85
56 | CCCCCCCn1cc(C2=NCCO2)nn1 | < 3.82 | < 3.82 | < 3.82 | < 3.82
57 | c1ccc(CCn2cc(C3=NCCO3)nn2)cc1 | < 3.82 | < 3.82 | < 3.82 | < 3.82
58 | O=C(OCc1ccccc1)c1cccc(S)n1 | 4.00 | 4.09 | 4.07 | 4.06
59 | CC(C)OC(=O)c1cccc(S)n1 | 3.92 | 3.84 | < 3.82 | 3.88
60 | C(=C\c1ccccc1)/Cn1nnc(Cc2cccnc2)n1 | < 3.82 | < 3.82 | < 3.82 | < 3.82
61 | O=C(OC1CCCCC1)c1cccc(S)n1 | 3.99 | 4.06 | 4.14 | 4.04
62 | CC(C)OC(=O)c1cccc(=O)[nH]1 | 4.51 | 4.17 | 4.17 | 4.17
